This note sets out measurements from ChEMBL document CHEMBL1139893, “Triterpene glycosides from the flower petals of sunflower (Helianthus annuus) and their anti-inflammatory activity” (2007).

The subject of assay [1] is Mus musculus. Nature of the assay: Inhibitory ratio of TPA-induced edema in presence of drug to TPA-induced edema in ICR mouse. It counts as functional. The gist of the method:
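Topical sample at 1.0 mg/ear, or CHCl3-MeOH (1:1, 20 µL) vehicle control, given about 30 min before TPA (1.7 nmol in 20 µL acetone) on the right ear of female ICR mice. Ear thickness was gauged before and 6 h after TPA. InhR = [(Edema A − Edema B)/Edema A] × 100. Mean of five mice, Student's t-test.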

Assay [2] concerns Mus musculus. Nature of the assay: Antiinflammatory activity in ICR mouse assessed as inhibition of TPA-induced edema per ear applied topically 30 mins before TPA treatment. The assay is classed as functional. Put shortly:
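Female SPF ICR mice. TPA (1.7 nmol, 1 µg) in 20 µL acetone was applied to the right ear only, 10 µL to each of the inner and outer surfaces. Sample or vehicle (CHCl3-MeOH 1:1, 20 µL) was applied topically about 30 min beforehand. Ear thickness was read with a pocket gauge before and 6 h after TPA. ID50 came from probit-graphic interpolation across four dose levels, five mice each.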

`C[C@]12CCC(=O)C=C1CC[C@@H]1[C@@H]2[C@@H](O)C[C@@]2(C)[C@H]1CC[C@]2(O)C(=O)CO` [HYDROCORTISONE]: the Ratio with Mus musculus [1] was 99%. Further, the ID50 in the assay on Mus musculus [2] was 83 nmol.

`C[C@@H]1O[C@@H](O[C@H]2CC[C@]3(C)[C@H]4CC=C5[C@@H]6CC(C)(C)CC[C@]6(C(=O)OC6OC[C@@H](O)[C@@H](O)[C@@H]6O[C@@H]6O[C@@H](C)[C@H](O[C@@H]7O[C@H](CO)[C@@H](O)[C@H](O)[C@H]7O)[C@@H](O)[C@H]6O)[C@H](O)C[C@@]5(C)[C@]4(C)CC[C@H]3C2(C)C)[C@H](O)[C@H](O)[C@H]1OC1OC[C@@H](O)[C@H](O)[C@H]1O` (stereo partly specified) [HELIANTHOSIDE B]: the Ratio in the assay on Mus musculus [1] is on record as 80%. Besides, the ID50 with Mus musculus [2] was 65 nmol.

As for `C[C@@H]1O[C@@H](O[C@H]2[C@H](O[C@H]3CC[C@]4(C)[C@H]5CC=C6[C@@H]7CC(C)(C)CC[C@]7(C(=O)O[C@@H]7OC[C@H](O)[C@H](O)[C@H]7O[C@@H]7O[C@@H](C)[C@H](O[C@@H]8O[C@H](CO)[C@@H](O)[C@H](O)[C@H]8O)[C@@H](O)[C@H]7O)CC[C@@]6(C)[C@]5(C)CC[C@H]4C3(C)C)O[C@H](CO)[C@@H](O[C@@H]3OC[C@@H](O)[C@H](O)[C@H]3O)[C@@H]2O)[C@H](O)[C@H](O)[C@H]1O` [HELIANTHOSIDE 1], the Ratio in the assay on Mus musculus [1] amounted to 71%. In the assay with Mus musculus [2], the ID50 amounted to 144 nmol.

Turning to `C[C@@H]1O[C@@H](O[C@@H]2[C@@H](O)[C@H](O[C@H]3CC[C@@]4(C)[C@@H](CC[C@]5(C)[C@@H]4CC=C4[C@@H]6CC(C)(C)CC[C@]6(C(=O)O[C@@H]6OC[C@@H](O)[C@H](O)[C@H]6O[C@@H]6O[C@@H](C)[C@H](O[C@@H]7O[C@H](CO)[C@@H](O)[C@H](O)[C@H]7O)[C@@H](O)[C@H]6O)[C@H](O)C[C@]45C)[C@]3(C)CO)O[C@H](CO)[C@H]2O[C@@H]2OC[C@@H](O)[C@H](O)[C@H]2O)[C@H](O)[C@H](O)[C@H]1O` [HELIANTHOSIDE 4], the Ratio with Mus musculus [1] was found to be 75%. Besides, in the assay on Mus musculus [2], the ID50 amounted to 262 nmol.

Take `COc1ccc2c(c1)c(CC(=O)O)c(C)n2C(=O)c1ccc(Cl)cc1` [INDOMETHACIN]: the Ratio in the assay on Mus musculus [1] was 96%. Also, in the assay on Mus musculus [2], the ID50 is given as 838 nmol.

`C[C@@H]1O[C@@H](O[C@H]2[C@H](O[C@H]3CC[C@]4(C)[C@H]5CC=C6[C@@H]7CC(C)(C)CC[C@]7(C(=O)O[C@@H]7O[C@H](CO)[C@@H](O)[C@H](O)[C@H]7O[C@@H]7O[C@@H](C)[C@H](O[C@@H]8O[C@H](CO)[C@@H](O)[C@H](O)[C@H]8O)[C@@H](O)[C@H]7O)[C@H](O)C[C@@]6(C)[C@]5(C)CC[C@H]4C3(C)C)O[C@H](CO)[C@@H](O[C@@H]3OC[C@@H](O)[C@H](O)[C@H]3O)[C@@H]2O)[C@H](O)[C@H](O)[C@H]1O` [HELIANTHOSIDE 3]: the Ratio with Mus musculus [1] is 73%. For the same compound, in the assay with Mus musculus [2], the ID50 came to 156 nmol.

As to `C[C@@H]1O[C@@H](O[C@@H]2[C@@H](O)[C@H](O[C@H]3CC[C@]4(C)[C@H]5CC=C6[C@@H]7CC(C)(C)CC[C@]7(C(=O)O[C@@H]7O[C@H](CO)[C@@H](O)[C@H](O)[C@H]7O[C@@H]7O[C@@H](C)[C@H](O)[C@@H](O)[C@H]7O)[C@H](O)C[C@@]6(C)[C@]5(C)CC[C@H]4C3(C)C)O[C@H](CO)[C@H]2O[C@@H]2OC[C@@H](O)[C@H](O)[C@H]2O)[C@H](O)[C@H](O)[C@H]1O` [HELIANTHOSIDE 5], the Ratio in the assay on Mus musculus [1] is recorded as 63%. For the same compound, the ID50 in the assay on Mus musculus [2] worked out at 155 nmol.

As for `C[C@@H]1O[C@@H](O[C@@H]2[C@@H](O)[C@H](O[C@H]3CC[C@]4(C)[C@H]5CC=C6[C@@H]7CC(C)(C)CC[C@]7(C(=O)O[C@@H]7OC[C@H](O)[C@H](O)[C@H]7O[C@@H]7O[C@@H](C)[C@H](O[C@@H]8O[C@H](CO)[C@@H](O)[C@H](O)[C@H]8O)[C@@H](O)[C@H]7O)[C@H](O)C[C@@]6(C)[C@]5(C)CC[C@H]4C3(C)C)O[C@H](CO)[C@H]2O[C@@H]2OC[C@@H](O)[C@H](O)[C@H]2O)[C@H](O)[C@H](O)[C@H]1O` [HELIANTHOSIDE 2], the Ratio with Mus musculus [1] is on record as 77%. The ID50 with Mus musculus [2] came out at 135 nmol.
